Measurements from ChEMBL document CHEMBL3769334, “Interaction of prodigiosin with HSA and β-Lg: Spectroscopic and molecular docking studies” (Bioorg Med Chem, 2016).

Tests used:
Albumin [1] = molecular target: T1, Albumin (Homo sapiens, UniProt P02768); assay: Binding affinity to human serum albumin assessed as Stern-Volmer quenching constant at 290 K after 10 mins by fluorescence assay; type: ADME; conditions: isolated protein
Summary of the method: (§1)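 HSA at 0.4 µM in 20 mM Tris pH 7.4, titrated with prodigiosin at 0–3.2 µM from a methanol stock. Samples equilibrated 10 min after each addition. Excitation 295 nm, emission 310–600 nm, intensity read at the emission maximum. Run at 290, 300 and 310 K. Kb and n from log[(F0−F)/F] versus log[Q].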

Albumin [2] = molecular target: T1, Albumin; assay: Binding affinity to human serum albumin assessed as Stern-Volmer quenching constant at 300 K after 10 mins by fluorescence assay; type: ADME; conditions: isolated protein; summary of the method: as §1
Albumin [3] = molecular target: T1, Albumin; assay: Binding affinity to human serum albumin assessed as Stern-Volmer quenching constant at 310 K after 10 mins by fluorescence assay; type: ADME; conditions: isolated protein; summary of the method: as §1
Beta-lactoglobulin [4] = molecular target: T2, Beta-lactoglobulin (Bos taurus, UniProt P02754); assay: Binding affinity to bovine beta-lactoglobulin assessed as Stern-Volmer quenching constant at 290 K after 10 mins by fluorescence assay; type: ADME; conditions: cattle
T2 sequence (P02754 whole entry): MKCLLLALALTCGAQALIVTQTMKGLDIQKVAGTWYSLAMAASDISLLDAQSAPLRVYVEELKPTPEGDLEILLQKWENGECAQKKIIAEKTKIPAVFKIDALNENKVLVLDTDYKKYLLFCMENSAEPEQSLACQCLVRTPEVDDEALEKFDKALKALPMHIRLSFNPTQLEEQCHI
Summary of the method: (§2)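 Intrinsic Trp fluorescence of β-Lg at 1 µM in Tris-HCl pH 7.4, titrated with prodigiosin added from a methanol stock. Samples equilibrated 10 min after each addition. Excitation 295 nm, emission 310–600 nm, intensity read at the emission maximum. Run at 290, 300 and 310 K with a water-bath thermostat. Binding parameters taken from quenching data.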

Beta-lactoglobulin [5] = molecular target: T2, Beta-lactoglobulin; assay: Binding affinity to bovine beta-lactoglobulin assessed as Stern-Volmer quenching constant at 300 K after 10 mins by fluorescence assay; type: ADME; conditions: cattle; summary of the method: as §2
Beta-lactoglobulin [6] = molecular target: T2, Beta-lactoglobulin; assay: Binding affinity to bovine beta-lactoglobulin assessed as Stern-Volmer quenching constant at 310 K after 10 mins by fluorescence assay; type: ADME; conditions: cattle; summary of the method: as §2
Albumin [7] = molecular target: T1, Albumin; assay: Binding affinity to human serum albumin assessed as bimolecular quenching rate constant at 290 K after 10 mins by fluorescence assay; type: ADME; conditions: isolated protein; summary of the method: as §1
Albumin [8] = molecular target: T1, Albumin; assay: Binding affinity to human serum albumin assessed as bimolecular quenching rate constant at 300 K after 10 mins by fluorescence assay; type: ADME; conditions: isolated protein; summary of the method: as §1
Albumin [9] = molecular target: T1, Albumin; assay: Binding affinity to human serum albumin assessed as bimolecular quenching rate constant at 310 K after 10 mins by fluorescence assay; type: ADME; conditions: isolated protein; summary of the method: as §1
Beta-lactoglobulin [10] = molecular target: T2, Beta-lactoglobulin; assay: Binding affinity to bovine beta-lactoglobulin assessed as bimolecular quenching rate constant at 290 K after 10 mins by fluorescence assay; type: ADME; conditions: cattle; summary of the method: as §2
Beta-lactoglobulin [11] = molecular target: T2, Beta-lactoglobulin; assay: Binding affinity to bovine beta-lactoglobulin assessed as bimolecular quenching rate constant at 300 K after 10 mins by fluorescence assay; type: ADME; conditions: cattle; summary of the method: as §2
Beta-lactoglobulin [12] = molecular target: T2, Beta-lactoglobulin; assay: Binding affinity to bovine beta-lactoglobulin assessed as bimolecular quenching rate constant at 310 K after 10 mins by fluorescence assay; type: ADME; conditions: cattle; summary of the method: as §2
Albumin [13] = molecular target: T1, Albumin; assay: Binding affinity to human serum albumin at 290 K after 10 mins by fluorescence assay; type: ADME; conditions: isolated protein; summary of the method: as §1
Albumin [14] = molecular target: T1, Albumin; assay: Binding affinity to human serum albumin at 300 K after 10 mins by fluorescence assay; type: ADME; conditions: isolated protein; summary of the method: as §1
Albumin [15] = molecular target: T1, Albumin; assay: Binding affinity to human serum albumin at 310 K after 10 mins by fluorescence assay; type: ADME; conditions: isolated protein; summary of the method: as §1
Beta-lactoglobulin [16] = molecular target: T2, Beta-lactoglobulin; assay: Binding affinity to bovine beta-lactoglobulin at 290 K after 10 mins by fluorescence assay; type: ADME; conditions: cattle; summary of the method: as §2
Beta-lactoglobulin [17] = molecular target: T2, Beta-lactoglobulin; assay: Binding affinity to bovine beta-lactoglobulin at 300 K after 10 mins by fluorescence assay; type: ADME; conditions: cattle; summary of the method: as §2
Beta-lactoglobulin [18] = molecular target: T2, Beta-lactoglobulin; assay: Binding affinity to bovine beta-lactoglobulin at 310 K after 10 mins by fluorescence assay; type: ADME; conditions: cattle; summary of the method: as §2
Albumin [19] = molecular target: T1, Albumin; assay: Binding affinity to human serum albumin assessed as quenching of protein-compound complex at protein/compound molar ratio of 5 at 290 K after 10 mins by fluorescence assay; type: ADME; conditions: isolated protein; summary of the method: as §1
Beta-lactoglobulin [20] = molecular target: T2, Beta-lactoglobulin; assay: Binding affinity to bovine beta-lactoglobulin assessed as association constant at pH 7.4 after 30 mins by fluorescence assay; type: ADME; conditions: cattle, pH 7.4, 0.5 h
Summary of the method: (§3)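 β-Lg solutions at pH 3.0, 5.5 and 7.4, incubated 30 min at 25 °C before prodigiosin was added. Intrinsic fluorescence excited at 295 nm, emission monitored at 310–600 nm.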

Beta-lactoglobulin [21] = molecular target: T2, Beta-lactoglobulin; assay: Binding affinity to bovine beta-lactoglobulin assessed as association constant at pH 5.5 after 30 mins by fluorescence assay; type: ADME; conditions: cattle, pH 5.5, 0.5 h; summary of the method: as §3
Beta-lactoglobulin [22] = molecular target: T2, Beta-lactoglobulin; assay: Binding affinity to bovine beta-lactoglobulin assessed as association constant at pH 3 after 30 mins by fluorescence assay; type: ADME; conditions: cattle, pH 3, 0.5 h; summary of the method: as §3
Albumin [23] = molecular target: T1, Albumin; assay: Displacement of warfarin from human serum albumin at 0.4 to 3.2 uM after 30 mins by fluorescence assay; conditions: 0.5 h
Summary of the method: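 HSA and warfarin at equal (1:1) concentrations, preincubated 30 min. Prodigiosin added at 0.4–3 µM. Fluorescence excited at 295 nm and recorded at 310–600 nm, with and without prodigiosin.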

Albumin [24] = molecular target: T1, Albumin; assay: Binding affinity to human serum albumin assessed as quenching of protein-compound complex at protein/compound molar ratio of 7 at 300 to 310 K after 10 mins by fluorescence assay; type: ADME; conditions: isolated protein; summary of the method: as §1
[25] = molecular target: Beta-lactoglobulin (Bos taurus) (UniProt P02754); assay: Binding affinity to bovine beta-lactoglobulin assessed as quenching of protein-compound complex at protein/compound molar ratio of 4 at 310 K after 10 mins by fluorescence assay; conditions: isolated protein
[26] = molecular target: Beta-lactoglobulin (Bos taurus) (UniProt P02754); assay: Binding affinity to bovine beta-lactoglobulin assessed as quenching of protein-compound complex at protein/compound molar ratio of 7 at 290 K after 10 mins by fluorescence assay; conditions: isolated protein
[27] = molecular target: Beta-lactoglobulin (Bos taurus) (UniProt P02754); assay: Binding affinity to bovine beta-lactoglobulin assessed as quenching of protein-compound complex at protein/compound molar ratio of 7 at 300 K after 10 mins by fluorescence assay; conditions: isolated protein

T1 sequence (P02768 whole entry): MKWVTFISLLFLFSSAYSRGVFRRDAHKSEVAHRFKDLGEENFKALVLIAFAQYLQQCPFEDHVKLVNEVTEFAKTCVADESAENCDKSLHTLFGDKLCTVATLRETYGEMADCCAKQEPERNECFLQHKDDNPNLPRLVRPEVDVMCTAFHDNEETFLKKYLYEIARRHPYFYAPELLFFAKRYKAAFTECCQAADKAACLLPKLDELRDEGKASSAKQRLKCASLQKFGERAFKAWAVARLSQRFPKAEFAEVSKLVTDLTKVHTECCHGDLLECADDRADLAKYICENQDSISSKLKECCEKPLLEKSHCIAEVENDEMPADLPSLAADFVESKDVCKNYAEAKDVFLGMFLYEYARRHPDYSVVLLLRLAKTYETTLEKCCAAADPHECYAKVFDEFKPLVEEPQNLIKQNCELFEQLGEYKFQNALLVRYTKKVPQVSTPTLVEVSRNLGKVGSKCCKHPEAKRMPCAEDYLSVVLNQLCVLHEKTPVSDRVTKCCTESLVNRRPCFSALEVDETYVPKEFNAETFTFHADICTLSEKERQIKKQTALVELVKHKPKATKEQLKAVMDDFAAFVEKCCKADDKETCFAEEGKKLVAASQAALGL

## CCCCCC1=C/C(=C\c2[nH]c(-c3ccc[nH]3)cc2OC)N=C1C
Albumin [1]
  KSV: 8.14 ×10⁴ /M
Albumin [2]
  KSV: 6.891 ×10⁴ /M
Albumin [3]
  KSV: 4.043 ×10⁴ /M
Beta-lactoglobulin [4]
  KSV: 5.02 ×10⁴ /M
Beta-lactoglobulin [5]
  KSV: 7.28 ×10⁴ /M
Beta-lactoglobulin [6]
  KSV: 10.6 ×10⁴ /M
Albumin [7]
  Kq: 8.14 ×10¹² /M/s
Albumin [8]
  Kq: 6.891 ×10¹² /M/s
Albumin [9]
  Kq: 4.043 ×10¹² /M/s
Beta-lactoglobulin [10]
  Kq: 3.92 ×10¹² /M/s
Beta-lactoglobulin [11]
  Kq: 5.69 ×10¹² /M/s
Beta-lactoglobulin [12]
  Kq: 8.28 ×10¹² /M/s
Albumin [13]
  Activity: Dose-dependent effect
  Kb: 48400 M⁻¹
Albumin [14]
  Activity: Dose-dependent effect
  Kb: 44100 M⁻¹
Albumin [15]
  Activity: Dose-dependent effect
  Kb: 34000 M⁻¹
Beta-lactoglobulin [16]
  Kb: 12500 M⁻¹
Beta-lactoglobulin [17]
  Kb: 19900 M⁻¹
Beta-lactoglobulin [18]
  Kb: 53700 M⁻¹
Albumin [19]
  Activity: 80%
Beta-lactoglobulin [20]
  Ka: 1.99 ×10⁴ /M
Beta-lactoglobulin [21]
  Ka: 1548 M⁻¹
Beta-lactoglobulin [22]
  Ka: 184 M⁻¹
Albumin [23]
  Activity: Active
Albumin [24]
  Activity: 85%
[25]
  Activity: 90%
[26]
  Activity: 78%
[27]
  Activity: 82%
